Most compounds without a hit are left out; they make up all but 2.1% or so of the library.
GRK2 aptamer HTS: blocks RNA aptamer binding to human GRK2; P25098; bead flow cytometry, FAM-aptamer displacement from GRK2; inhibition of aptamer binding, % at 10 µM; 0.59% of 330,000 active; AID 488847;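 active = inhibition of aptamer binding above 40%, roughly 3 SD of noise, on plates passing a quality check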;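 note: median bead fluorescence of bound FAM aptamer so fluorescent compounds give negative values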
LMPTP inh: LMPTP (human) inhibition; inhibition, % at 20 µM; 0.22% of 360,000 active; AID 651560; recombinant LMPTP-A, OMFP fluorogenic substrate, fluorescence intensity; P24666;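 active = compounds that cut the enzyme signal by at least half of the control window in the single-dose screen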;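 note: plate controls were DMSO wells with enzyme plus substrate for no effect and substrate without enzyme for full effect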
Target sequence (P24666 whole entry, looked up): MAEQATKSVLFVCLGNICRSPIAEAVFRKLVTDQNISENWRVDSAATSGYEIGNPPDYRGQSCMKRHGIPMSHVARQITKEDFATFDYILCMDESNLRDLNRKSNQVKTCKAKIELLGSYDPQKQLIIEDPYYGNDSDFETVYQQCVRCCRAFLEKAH
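Test system: LMPTP-A, protein tyrosine phosphatase of low molecular weight; Input: 0.625 nM enzyme; Incubation: 50 min dark incubation at room temperature; Signal: endpoint fluorescence intensity from OMFP dephosphorylation; Read-out basis: % inhibition versus control wells.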
STEP inh: inhibitors of human striatal-enriched phosphatase STEP; AID 588621; 0.25% of 360,000 active; inhibition, % at 20 µM; recombinant STEP, OMFP fluorogenic substrate, fluorescence;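 active = inhibition at 20 µM, scaled per plate between control wells, above about 37%, limit read from the data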;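 note: 0% = DMSO with enzyme and substrate and 100% = substrate only without enzyme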
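Also added – OMFP at 25 µM · Test system – STEP tyrosine phosphatase · Technique – FITC-channel fluorescence of OMFP product · Schedule – 20 min at room temperature, dark · Evaluation – control-normalized % inhibition with plate pattern correction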
SUMO1 PPI mod: alters human SUMO1 binding to SIM partners; inhibition, % at 20 µM; P63165; 0.33% of 360,000 active; SUMO1 binding to a labelled peptide, TR-FRET, 1 h; in the data active = inhibition above about 37%
Target sequence (P63165 whole entry, looked up): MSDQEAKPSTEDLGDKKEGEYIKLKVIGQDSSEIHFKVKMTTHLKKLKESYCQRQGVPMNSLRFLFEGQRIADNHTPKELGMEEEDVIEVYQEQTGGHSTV
Scp-1 inhibitor: Scp-1 (human) phosphatase inhibition; Q9GZU7; Recombinant Scp1, phosphopeptide, malachite green phosphate absorbance; inhibition, % at 20 µM; 0.88% of 340,000 active; AID 493091;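 active = inhibition above about 50% at 20 µM, limit read from the data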;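 note: plate controls were DMSO wells with enzyme for no effect and wells lacking enzyme for full effect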
Target sequence (Q9GZU7 76-261 limits assumed): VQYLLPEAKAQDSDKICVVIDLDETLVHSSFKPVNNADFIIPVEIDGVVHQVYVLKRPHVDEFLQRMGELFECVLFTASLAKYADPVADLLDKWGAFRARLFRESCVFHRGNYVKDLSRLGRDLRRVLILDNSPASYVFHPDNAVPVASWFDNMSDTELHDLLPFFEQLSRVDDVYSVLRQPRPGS
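Material: truncated SCP-1 phosphatase (76-261aa) / Buffer or medium: 50 mM Tris acetate pH 5.5, 0.005% Tween-20, 10 mM MgCl2 / Compound dosing: one concentration, 20 µM, with 1.0% DMSO / Incubation: 45 min room-temperature reaction, 5 min colour, 30 min stabiliser / Detection: colorimetric free-phosphate detection, absorbance 630 nm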
DNMT1 inh: DNMT1 (human) enzyme inhibition; inhibition (reported as % activation of signal), % at 10 µM; AID 588458; DNMT1 molecular beacon, Hinp1I cleavage, fluorescence; 0.83% of 360,000 active; P26358; in the data active = inhibition above about 50%
Beacon interf DR: shows spectral interference in the DNMT1 beacon assay | shares compounds with DNMT1 inh | molecular beacon fluorescence, spectral interference counter-screen | IC50, µM | 200 tested, under 10 active | AID 602382; call rule not given here
DNMT1 confirm: confirmation of human DNMT1 inhibitors; shares compounds with DNMT1 inh; DNMT1 molecular beacon HinP1I cleavage, fluorescence; inhibition, % at 10 µM; 8% of 2,300 active; AID 602385;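 active = average inhibition of at least 30% in the single-concentration confirmation test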
Beacon interf: beacon fluorescence artifact counter-screen. shares compounds with DNMT1 inh. DNMT1 molecular beacon spectral interference counterscreen, fluorescence 485/520. activation (fluorescence interference), % at 10 µM. 1% of 2,300 active. AID 602387;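 active = activation of at least 30% at 10 µM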;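 note: DNMT1 catalytic domain with a HinP1I cleavage step and a FAM/dabcyl DNA beacon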
* = called active by the depositor; / = no result given.

SMILES	GRK2 aptamer HTS	LMPTP inh	STEP inh	SUMO1 PPI mod	Scp-1 inhibitor	DNMT1 inh	DNMT1 confirm	Beacon interf	others
COC(=O)C1=C(C)N=c2s/c(=C/c3ccoc3)c(=O)n2C1c1ccccc1 (stereo not drawn)	2.0	1.2	4.9	-6.2	-10.7	-7.9	/	/
O=C(Cc1ccccc1)Nc1ccc(N2CCCC2)cc1	0.0	37.2	1.1	-0.8	1.7	94.2*	6.4	-4.0
COc1ccc(N2CCCC2=O)cc1S(=O)(=O)N1CCOCC1	/	-3.2	-3.0	4.3	/	72.0*	1.3	3.2
COc1ccc(-c2cc3ccccc3oc2=O)cc1NC(=O)c1ccc(Br)o1	0.0	15.6	4.6	9.1	1.1	85.2*	1.8	-4.5
COc1ccc(S(=O)(=O)Nc2cc3c4c(c2)CC(=O)N4CCC3)cc1OC	/	-0.6	-2.9	0.5	/	-1.1	/	/
CC1=NOC(=O)/C1=C/c1ccc(-c2ccc(Cl)cc2)o1	1.0	3.9	4.6	20.1	/	42.6	/	/
Cc1noc(C)c1NC(=O)Nc1ccc2c(c1)C(=O)N([C@H](C)CO)C[C@H](C)[C@@H](CN(C)C(=O)Nc1c(C)noc1C)O2	5.0	-1.6	0.7	-0.2	-8.2	-6.3	/	/
COc1cc[n+]([O-])cc1[N+](=O)[O-]	/	0.0	-4.2	-4.3	-9.5	1.2	/	/
Clc1ccc(CNc2ccc3nnc(-c4ccccc4)n3n2)cc1	0.0	8.1	0.5	2.7	3.5	65.6*	0.1	-1.6
COc1ccc2oc(=O)c(C(=O)NCc3ccccc3)cc2c1	0.0	0.3	-2.0	-41.0	-5.0	51.3*	4.8	1.6
Cc1ccccc1OCC(=O)Nc1ccccc1NC(=O)c1ccco1	5.0	-0.2	-1.4	2.1	-2.8	2.2	/	/
C=CCn1c(SCC(=O)N(CCO)CCO)nc2sc3c(c2c1=O)CCC3	2.0	-1.6	2.1	8.4	-3.7	2.0	/	/
Nc1ncnc2c1ncn2C1CCCC(CO)O1 (stereo not drawn)	/	-1.5	-0.1	5.2	-7.7	79.8*	0.8	-2.0
CC1CCCC(C)N1C(=O)COC(=O)/C=C/c1ccco1 (stereo not drawn)	9.0	-0.3	1.7	-15.8	19.8	24.9	/	/
C=CCn1c(SCC(C)=O)nc2sc3c(c2c1=O)CCC3	1.0	0.1	-1.1	-0.4	-4.5	3.2	/	/
CC(NC(=O)OCc1ccccc1)c1ccccc1 (stereo not drawn)	2.0	-0.4	0.5	-3.7	-10.8	-0.6	/	/
NC1=NC[C@@H](Cc2ccc(O)cc2)N1CCC12CC3CC(CC(C3)C1)C2	0.0	0.3	-0.2	2.3	4.0	57.6*	0.1	-0.9
O=C(O)c1cc(O)ccc1O	/	-1.2	-2.8	-1.9	-3.8	0.1	/	/
CCOC(=O)[C@]12CCCC=C1N(Cc1cccc3ccccc13)C(=O)[C@H](CC(=O)NCCCN1CCCC1=O)C2	/	-0.3	/	6.5	/	/	/	/
O=C(CSc1nnc(NC(=O)C2CC2)s1)Nc1ccccc1Cl	3.0	0.1	-1.6	2.9	-0.6	0.1	/	/
CC(C)OC(=O)CSc1nc(N2CCOCC2)c2c(c1C#N)CC(C)(C)OC2	3.0	-0.4	0.2	0.6	-6.0	-2.0	/	/
CCOc1ccc(CCNc2ccc3nnc(-c4ccccc4)n3n2)cc1OCC	2.0	1.8	-14.0	19.8	-6.6	28.2	/	/
CCOc1ccc(N=Nc2ccc(O)c3ncccc23)cc1	4.0	3.5	1.2	-17.5	-9.8	4.1	/	/
O=S(=O)(c1ccc2c(c1)OCCO2)C1CCC(S(=O)(=O)c2c(F)cccc2F)CC1 (stereo not drawn)	0.0	-0.1	-1.8	0.2	-14.5	1.3	/	/
Cc1csc(=O)n1CCC(=O)OCC(=O)NCc1ccc(Cl)cc1Cl	0.0	-0.2	1.0	-6.3	-4.0	-1.7	/	/
SMILES	GRK2 aptamer HTS	LMPTP inh	STEP inh	SUMO1 PPI mod	Scp-1 inhibitor	DNMT1 inh	DNMT1 confirm	Beacon interf	others
Cc1oc(-c2ccc(Cl)cc2)cc1-c1nn2c(-c3ccoc3C)nnc2s1	6.0	8.5	-0.6	20.5	44.8	93.2*	4.9	1.2
C=C(C)C(=O)Nc1ccc(OC(F)(F)C(F)F)c(NC(=O)C(=C)C)c1	40.0	-0.2	2.8	0.2	44.5	56.0*	4.3	6.3
COc1cc2c(cc1NC(=O)CSc1cccc[n+]1[O-])oc1ccccc12	7.0	-1.0	0.4	0.1	-7.1	72.3*	1.9	-0.1
CCOC(=O)c1c(C)[nH]c(C(=O)OCC(=O)Nc2cc(C)c(Cl)cc2OC)c1C	2.0	0.5	2.7	-0.5	-5.0	60.1*	0.6	-3.8
Cc1ccc(C)c(S(=O)(=O)N2CCN(C(=O)/C=C/c3ccco3)CC2)c1	0.0	3.4	-1.2	-1.1	23.1	75.7*	6.6	1.8
O=C(COC(=O)c1cc(=O)[nH]c2ccccc12)NCc1cccs1	2.0	-0.6	1.2	-11.9	2.5	-0.6	/	/
O=C1CN(c2nc(-c3ccccc3)c3ccccc3n2)c2ccccc2N1	3.0	0.2	-2.0	7.8	2.4	60.6*	1.7	6.5
Cc1cc(OC(C(=O)O)c2ccccc2)c2c(C)c(Cc3ccccc3)c(=O)oc2c1 (stereo not drawn)	4.0	0.5	3.5	-2.0	-5.4	87.6*	1.6	6.4
CCOC(=O)C(C)(C)Oc1cccc2c1S(=O)(=O)c1ccccc1-2	1.0	0.3	-2.5	2.9	-14.2	-1.4	/	/
c1ccc2c(c1)c1c(c3ccccc32)CN2CCCC2C1 (stereo not drawn)	/	12.9	-4.4	-16.9	22.0	54.1*	28.9	0.0	Beacon interf DR=>99
COc1ccccc1CNC(=O)/C=C/c1ccc(Br)o1	0.0	46.0	4.9	72.2*	-0.7	90.7*	4.8	-0.6
CCOc1ccc(-c2nnc3sc(COc4ccc(Cl)cc4)nn23)cc1	0.0	10.7	1.1	-2.2	-3.2	58.2*	10.6	2.5
Cc1ccc(-c2nn(-c3ccccc3)cc2/C=C2\SC(=S)N(CC(=O)O)C2=O)cc1	18.0	3.5	14.1	8.4	49.4	7.5	/	/
O=C1NC(=O)C(c2ccccc2)(c2ccc(O)cc2)N1 (stereo not drawn)	0.0	-0.8	1.7	-2.1	-3.6	3.0	/	/
CCCCCc1c(CC)ncn1CCc1ccccc1OC	/	-1.6	/	-1.2	/	/	/	/
Cc1ccnc(NC(=O)CCC(=O)N(CC(=O)NCc2ccc(F)cc2)c2ccc(F)cc2)c1	1.0	-0.8	-3.3	-2.6	-3.1	73.0*	5.6	7.2

Screens (PubChem BioAssay)
